# Sampled rows, rich in hits. Any-hit rate of the full collection: about 1.3%.
# Tn7 DDE FP – inhibitors of Tn7 peptide binding to human fibrin DD(E); P02675; FP displacement of FITC-Tn7 peptide from fibrin DD(E); 0% = median of compound wells per plate; inhibition, % at 8.3 µM; 370,000 compounds, 0.13% hits;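 active means inhibition above the mean of compounds falling within the control limits plus 3 SD of them, cut at about 14% in these data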;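 further: 0% = plate median of compound wells and 100% = 10 µM Aha-Tn7 peptide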
# Target sequence (P02675 whole entry, looked up): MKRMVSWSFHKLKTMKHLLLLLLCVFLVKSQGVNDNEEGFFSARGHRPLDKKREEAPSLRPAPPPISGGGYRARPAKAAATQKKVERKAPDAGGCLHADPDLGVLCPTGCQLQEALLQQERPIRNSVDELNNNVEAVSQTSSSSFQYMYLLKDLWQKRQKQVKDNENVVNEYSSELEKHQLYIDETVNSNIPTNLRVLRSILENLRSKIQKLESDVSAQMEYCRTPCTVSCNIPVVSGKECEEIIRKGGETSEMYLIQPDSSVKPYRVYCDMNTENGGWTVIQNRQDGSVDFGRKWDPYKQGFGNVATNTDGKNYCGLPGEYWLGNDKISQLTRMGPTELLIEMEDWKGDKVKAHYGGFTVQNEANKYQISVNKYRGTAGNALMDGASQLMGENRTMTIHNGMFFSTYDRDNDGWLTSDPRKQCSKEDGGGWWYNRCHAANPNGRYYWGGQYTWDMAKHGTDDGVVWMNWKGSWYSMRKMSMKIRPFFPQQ
#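 Assay system: Human fibrin DD(E) protein | Medium: Tris buffer with calcium and detergent, pH 7.8 | Reagent: 0.1 µM fluorescent Tn7 | Compound dosing: Single point at 8.3 µM | Times: 10 min preincubation, 3 h with tracer, room temperature | Detection: Fluorescence polarization of the labelled Tn7 tracer | Controls: Aha-Tn7 high control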
# CRFR2-BP ag – agonists of human CRF-binding protein/CRF-R2 receptor complex | HEK293 CRF-R2/CRF-BP, calcium dye fluorescence (FLIPR); percent of saturating CRF peptide response | activation, % at 13.2 µM | 350,000 compounds, 0.46% hits;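 active means activation of at least 50%, plus an integration ratio under a set limit after plate pattern correction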;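 further: plate controls were neutral control wells without compound for no effect and CRF at EC100 for full effect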
# DDE Tn6 FP inh – DD(E)-Tn6 binding inhibition, primary FP screen | 370,000 compounds, 0.21% hits | inhibition, % at 8.3 µM | Fibrin DD(E) TRITC-Tn6 fluorescence polarization displacement;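 active means inhibition above a per-campaign cutoff: mean of compounds within control limits plus 3 SD, cut at about 15% in these data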;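 further: 0% = median of all compound wells on the plate and 100% = blocking peptide control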
# CRFR2-BP antag – antagonists of CRF-binding protein/CRF-R2 receptor complex; HEK293 CRF-R2/CRF-BP, CRF-induced calcium fluorescence; inhibition, % at 11.8 µM; 350,000 compounds, 0.59% hits;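 active means inhibition of the ligand-induced calcium signal above about 50% at the single tested concentration, limit read from the data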
# Starred values were filed as active, the others as inactive; nt = no result given.
SMILES,Tn7 DDE FP,CRFR2-BP ag,DDE Tn6 FP inh,CRFR2-BP antag
COc1cccc([C@@H]2NC(=O)C/C=C/[C@H](C)[C@H](c3cccc(OC)c3)NC(=O)C/C=C/[C@@H]2C)c1,8,nt,8,nt
COc1ccc2[nH]c3c(c2c1)CCN1C(=O)C(CC(=O)NC/C=C(\C)CCC=C(C)C)C[C@H](C(=O)N2CCCCC2)[C@@]31C (stereo not given in full),nt,1,nt,30
CCN(C(=O)CN1CCN(c2nc(-c3ccccc3)cs2)CC1)c1ccccc1C,-4,nt,4,nt
COc1ccc(C(=O)OCC(=O)N(C)C2CCS(=O)(=O)C2)cc1S(=O)(=O)N(C)Cc1ccccc1 (stereo not given),-4,-3,-6,109*
CC(C)c1ccc(NC(=O)O[C@@H]2CC[C@@]34CCCN3C(=O)CCC[C@H]4C2)cc1,3,nt,2,nt
CCCCN1CCS(=O)(=O)N(Cc2cn(Cc3ccccc3Br)nn2)C(C(=O)OC)C1 (stereo not given),9,nt,6,nt
Cn1c(=O)n(C)c2cc(S(=O)(=O)Nc3cc(Cl)ccc3O)ccc21,-7,1,-1,103*
O=C(c1cccs1)n1ccc2ccc(-c3ccc4ccn(Cc5ccccc5)c4c3)cc21,4,nt,1,nt
O=[N+]([O-])c1ccc(N2CCOCC2)cc1NCc1ccccc1,6,-1,-6,64*
O=C1N(c2ccccc2)CC2CC(c3ccccc3)N3CCCC123 (stereo not given),-2,nt,-5,nt
Cc1ccc(-c2ccc(/C=N/NC(N)=S)o2)cc1,9,0,5,-15
COc1ccc(C2Nc3ccccc3C(=O)N2Cc2ccccc2)cc1COc1ccc(NC(C)=O)cc1 (stereo not given),3,nt,0,nt
Nc1nonc1C(=O)N/N=C/c1cc(Br)ccc1O,-3,56*,1,-36
CCOC(=O)[C@@]12CN(C(=O)OC(C)(C)C)CC=C1N(Cc1ccc(OC)cc1)C(=O)[C@H]2CC(=O)NCCCN1CCCC1=O,5,nt,11,nt
COc1cc(C(=O)NC2CC(C)(C)Cc3c2cnn3-c2ccccc2)cc(OC)c1OC (stereo not given),3,0,-1,57*
CC(C)Cc1ccc(C(C)C(=O)Nc2cccnc2)cc1 (stereo not given),3,62*,-5,-25
O=c1[nH]c(=O)n(-c2ccc(F)cc2)c2c1C(C(F)(F)F)(C(F)(F)F)N=C(c1ccc(F)cc1)N2,10,30,0,67*
CCOC(=O)N1CCN(CC(O)c2ccc3c(c2)CCN3)CC1 (stereo not given),-1,0,6,12
Cc1cc2nccc(-c3ccccn3)n2n1,-1,-2,2,5
COC(=O)[C@]12C[C@H](CC(=O)NCCCCc3ccccc3)C(=O)N(Cc3cccc4ccccc34)C1=C[C@H](C(C)(C)C)O[C@@H]2C,1,nt,-4,nt
CCCCCCCCNC(=O)C1CSCCS(=O)(=O)N1Cc1ccc(F)cc1 (stereo not given),5,nt,4,nt
Fc1ccc(Oc2ccnc(Cl)n2)c(Cl)c1,-6,-1,4,53*
CC(=O)NC(Cc1cc(C)ccc1C)C(=O)N1CCN(C(=O)Nc2ccc(C(C)=O)cc2)CC1 (stereo not given),15*,-2,8,14
COc1ccc(C2=Nc3ccccc3C2(O)CCN2C(=O)c3ccccc3C2=O)cc1 (stereo not given),4,31,-3,67*
O=C(NCC1CCCO1)c1onc(CSc2cccc3ccccc23)c1C(=O)O (stereo not given),2,-5,4,50*
SMILES,Tn7 DDE FP,CRFR2-BP ag,DDE Tn6 FP inh,CRFR2-BP antag
Clc1cccc(-c2nnc(SC/C=C/c3ccccc3)n2Cc2ccco2)c1,nt,9,nt,60*
O=C(Nc1ncc(Cc2ccc(SC(F)F)cc2)s1)c1ccc(OC(F)F)cc1,8,68*,4,-110
CN(C)c1ccc2c(c1)OC(N)=C(C#N)C2c1cccc(F)c1 (stereo not given),nt,79*,nt,-176
O=C(Nc1ccccc1C(=O)Nc1nnc(C(F)(F)F)s1)c1ccccc1,0,60*,-1,37
CCN1CCN(CC(=O)N2N=CCC2c2ccccc2)CC1 (stereo not given),-7,1,0,70*
CCCn1c(CN2CCN(C(=O)OCC)CC2)nc2c1c(=O)n(C)c(=O)n2C,-5,0,-4,4
CC[C@@H](C)[C@@H]1CN([C@@H](CN2CCC[C@H]2CN2C(N)=NC[C@H]2CC(C)C)C(C)C)C(=N)N1CCc1ccc(Cl)c(Cl)c1,9,2,2,63*
O=[N+]([O-])c1cc(C=NN2CCN(Cc3ccccc3Cl)CC2)ccc1Cl,2,nt,-6,nt
O=C(OC12CCCN(C1)/C(=C/c1ccccc1)C2)c1cccc(F)c1 (stereo not given),-3,nt,-11,nt
COc1ccc(NC(=O)c2nc3nccc(C)n3n2)cc1S(=O)(=O)N1CCOCC1,-3,0,-7,108*

# Screening data deposited in PubChem by several laboratories.
